Assay outcomes: PubChem BioAssay, Broad Institute
This is a sample that favours compounds with a hit; in the whole collection about 3.6% have one here.
HIF act: HIF pathway transcriptional activators, primary screen, cell-based, U2OS HRE-luciferase, luminescence. 300,000 tested, 0.32% active. U2OS HRE-luciferase reporter; normalized: DMSO 0%, desferrioxamine 100%. activation, % at 7.5 µM (by protocol);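 active = mean activation of at least 10% of the iron chelator positive control signal, with at least half of replicates also reaching 10%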
T cruzi repl: inhibitors of intracellular T. cruzi growth, primary screen, luminescence, NIH3T3 host cells | inhibition, % (test concentration not listed) | AID 1885, 2009 | 300,000 tested, 1.4% active | T. cruzi beta-gal in NIH3T3, 90 h;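 active = mean inhibition across valid replicates above about 55%, limit read from the data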;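 note: signal also drops with host cell toxicity which is not excluded here; 0% = plate median of DMSO wells and 100% = zero luminescence signal; higher percent means less beta-gal luminescence so fewer parasites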
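System: NIH/3T3 fibroblasts plus reporter T. cruzi. Medium: DMEM plus 2% FBS. Probe or stimulus: 5000 reporter trypomastigotes per well. Compound: single 50 nL compound addition per well in DMSO. Incubation: co-culture of at least 90 h after 3 h attachment. Detection: GalScreen β-gal luminescence, detergent lysis, 60 min. Evaluation: parasite load inhibition, %.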
Beta apoptosis: inhibitors of cytokine-induced beta cell apoptosis, primary screen, luminescence; INS-1E cytokine-induced death, ATP luminescence, 48 h; percent of positive-control rescue, neutral wells zero; protection from apoptosis, % (test concentration not listed); 300,000 tested, 0.8% active;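 active = Every replicate reaches about 75%, or at least half do and their mean reaches it too, limit read from the data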;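 note: 0% = cytokine-treated negative control wells and 100% = positive control rescue; higher means more ATP so stronger rescue from cytokine killing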
SKKanGAS inh: S. pyogenes SKKanGAS growth inhibitors in kanamycin, primary screen, streptokinase expression inhibitor project, SKKanGAS strain, BacTiter-Glo luminescence; 6 h; inhibition, % at 7.5 µM; 300,000 tested, 1.3% active;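 active = mean replicate score, as percent of positive control median, at least 50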;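 note: strain carries kanamycin resistance gene driven by streptokinase promoter and grows in 40 µg/ml kanamycin; loss of luminescence reflects streptokinase promoter inhibition or plain growth inhibition; 0% = median of DMSO wells and 100% = positive control at its reference dose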
PfHsp90 set2: growth inhibition of PfHsp90-expressing yeast, primary screen, antimalarial PfHsp90 inhibitor project, S. cerevisiae, BacTiter-Glo luminescence, single point, set 2 | BacTiter-Glo ATP, 48 h; yeast lacking PDR1 and PDR3 efflux regulators | inhibition, % at 9.4 µM | 310,000 tested, 0.32% active | AID 504621, 2011;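 active = every replicate shows inhibition above about 80%, whatever the replicate mean, limit read from the data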;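 note: 0% = DMSO neutral controls and 100% = 20 µM radicicol positive controls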
CSC inhib: cancer stem cell viability inhibitors, primary screen, luminescence. cancer stem cell-like cells viability. inhibition, % at 7.5 µM. 300,000 tested, 1.1% active; in the data active = inhibition above about 75%; tested in HMLE shEcad cells
* = called active by the depositor; ? = inconclusive; · = not tested or not shown.

SMILES	HIF act	T cruzi repl	Beta apoptosis	SKKanGAS inh	PfHsp90 set2	CSC inhib
Cc1ccc(C)c(NC(=S)N2CCC(NC(=O)C3CCCCC3)CC2)c1	0	-12	-6	-6	-7	-7
O=c1c2ccccc2oc2ccc(C#CC3(O)CCCCC3)cc12	-6	32	-5	6	-13	93*
COc1ccc(S(=O)(=O)N2CCCCC2)cc1NC(=O)Cc1ccc(Br)cc1	·	·	·	·	1	·
O=C(c1cnn2c1NC(c1ccc(Br)cc1)CC2C(F)(F)F)N1CCN(C23CC4CC(CC(C4)C2)C3)CC1 (stereo not drawn)	-1	13	0	21	·	22
O=C(Nc1ccccc1-c1nnc(SCc2ccc(Cl)cc2)o1)c1ccccc1	-1	71*	4	-11	9	·
COc1ccc(OC)c(C2C(C(=O)c3ccccc3)=C(C)Nc3nc4ccccc4n32)c1 (stereo not drawn)	1	69*	·	76*	-6	4
Cc1cc(NC(=O)CCCS(=O)(=O)c2nc(-c3cccs3)cc(C(F)(F)F)n2)no1	13*	-20	14	-8	21	-11
COc1ccc2c(c1)OC[C@H]1[C@H]2N2C(=O)c3cc(OC)ccc3NC(=O)[C@@]2(C)[C@H]1c1ccccc1	·	·	12	·	113*	10
CCc1ccc(N=Nc2ccc(O)c3[nH]cnc23)cc1	·	·	4	·	-16	82*
Fc1ccc(N/N=C/c2ccc(N3CCOCC3)cc2)c(F)c1	4	65*	1	-8	-20	26
COC(=O)C1=C(C)N(C)C(=S)NC1c1ccc(OC)cc1OC (stereo not drawn)	0	-19	1	-8	·	-20
CCc1ccc(CNC(=O)C2CCN(S(=O)(=O)N3CCC4(CC3)OCCO4)CC2)cc1	0	-7	0	16	6	-1
O=C(CCCCCCC(=O)Nc1ccccc1)NO	190*	-11	-4	2	4	106*
Oc1ccccc1N=Cc1c(O)ccc2oc3c(c12)CCCC3	-1	-1	-2	85*	-55	17
CC(C)(C)c1ccc(C2=CC(c3ccccc3F)n3ncnc3N2)cc1 (stereo not drawn)	1	-17	-6	12	16	4
COc1ccc(/C=C/C(=O)c2ccc3c(c2)OCCO3)cc1[N+](=O)[O-]	4	0	-20	-5	21	17
CCC[C@@H](CN1CCC[C@H]1CN1C(N)=NC[C@@H]1Cc1ccccc1)N1C[C@@H]([C@H](C)CC)N(CCCC2CCCC2)C1=N	·	·	101*	·	17	·
CC(C)c1ccc(C2C3=C(CC(C)(C)CC3=O)NC3=C2C(=O)c2ccccc23)cc1 (stereo not drawn)	0	58*	13	24	-1	36
CCCOC(=O)C(=O)NNc1ccccc1	0	49	-1	5	6	?
CC(O)CNc1nc2sc3c(c2c(=O)n1Cc1ccco1)CCCCC3 (stereo not drawn)	1	3	91*	25	6	57
Cc1ccc(C(C)(C)C)c(OCCN2CCCC2)c1	-2	42	-1	3	-4	7
C=CCN(C(=O)CCc1ccccc1OC)c1nc(-c2ccc(S(C)(=O)=O)cc2)cs1	-34	66*	·	17	16	41
CCN(CC)CCNC(=O)c1cc2c(-c3ccc(Cl)cc3)nn(C)c2s1	·	40	·	1	18	·
O=C(NC(=S)Nc1ccc(F)c(Cl)c1)C1CC1	1	-16	-1	1	-22	4
COC(=O)C1CCN(C(=O)Cn2nnc(-c3cccc(F)c3)n2)CC1	-3	-12	-4	5	1	-6
CN(C(=S)NC(=O)Cc1ccccc1)c1ccccc1	3	-36	-2	-24	-65	-1
NNC(=O)c1nnsc1-c1csnn1	·	·	·	·	-10	·
CCN(Cc1ccccc1)C(c1cccs1)c1nnnn1C1CCCCC1 (stereo not drawn)	0	56*	101*	-2	-10	39
O=C(NC12CC3CC(CC(C3)C1)C2)c1ccc(COc2ccc(Cl)cc2[N+](=O)[O-])o1	·	·	5	·	19	4
